Consider 15 compounds from ChEMBL document CHEMBL2021799, “Exploring the interplay of physicochemical properties, membrane permeability and giardicidal activity of some benzimidazole derivatives” (Eur J Med Chem, 2012).

The subject of data set [1] is Caco-2. Description: Apparent permeability from apical to basolateral side of human Caco2 cells at 100 uM up to 90 mins. To be noted: caco-2, 1.5 h. On the technique in general: Caco-2 monolayers are a common model of the intestinal barrier.
Data set [2] in a line: Distribution coefficient, log D of the compound. To be noted: octanol/water.
For data set [3], the system named is Giardia intestinalis. The data set is described as follows: Antiparasitic activity against Giardia duodenalis IMSS:0989 after 48 hrs. The data set is classed as functional, organism-based. To be noted: IMSS:0989, 48 h. An outline of the steps:
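G. duodenalis trophozoites grown in modified TYI-S-33 with 10% calf serum and bovine bile. 5 × 10⁴ trophozoites incubated 48 h at 37 °C with increasing compound concentrations; DMSO-treated trophozoites as negative control. An aliquot was then subcultured 48 h in fresh drug-free medium, trophozoites counted, and IC50 obtained by Probit analysis.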

For data set [4], the system named is Caco-2. The data set is described as follows: Apparent permeability from basolateral to apical side of human Caco2 cells at 100 uM up to 90 mins. To be noted: caco-2, 1.5 h.
Data set [5] is described as follows: Aqueous solubility of the compound. To be noted: for solubility: aqueous medium, not specified further; for log1/S: buffer.
Data set [6] can be described thus: Lipophilicity, logkw of the compound by RP-HPLC analysis.
Data set [7] relates to Caco-2. The data set is described as follows: Influx ratio of permeability from basolateral to apical side over apical to basolateral side in human Caco2 cells at 100 uM up to 90 mins. To be noted: caco-2, 1.5 h.
For data set [8], the system named is Caco-2. The data set is described as follows: Efflux ratio of permeability from apical to basolateral side over basolateral to apical side in human Caco2 cells at 100 uM up to 90 mins. To be noted: caco-2, 1.5 h.
Data set [9] concerns Giardia intestinalis. The data set is described as follows: Ratio of metronidazole IC50 to compound IC50 for Giardia duodenalis IMSS:0989. The data set is classed as functional.

≈ marks a conversion by molar mass, not a printed value.

As to `Cn1c(C(F)(F)F)nc2ccc(C(=O)O)cc21`, the Papp (as a rule, a coefficient for how fast a substance crosses the barrier) in the data set with Caco-2 [1] was determined as 5.09 ×10⁻⁶ cm/s; in the data set with Caco-2 [4], 4.65 ×10⁻⁶ cm/s. The logD (usually the decadic logarithm of the distribution of all forms, ionised or not, between an organic phase and buffer at a given pH) in data set [2] was determined as 3.7. Moreover, the IC50 (usually the concentration needed to halve the response being measured) in the data set on Giardia intestinalis [3] was determined as 330 nM. Moreover, in data set [5], the concentration in solution (solubility) came to 98.7 µg/mL (≈ 404 µM). For the same compound, in data set [5], the log1/S amounted to 3.39. The logKw in data set [6] was found to be 1.13. In addition, the results for the Ratio in the data set with Caco-2 [7] and with Caco-2 [8] were 1.09 and 0.91, respectively.

The compound `Cn1c(C(F)(F)F)nc2ccc(Cl)cc21` returned a logD in data set [2] of 4.02. Further, in data set [5], the solubility (as a rule, the dissolved amount per volume that the medium holds) turned out to be 0.033 µg/mL (≈ 0.141 µM) and the log1/S turned out to be 6.85. Also, the logKw in data set [6] is reported as 2.37.

For the compound `COC(=O)c1ccc2c(c1)nc(C(F)(F)F)n2C`, the Papp with Caco-2 [1] came out at 26.7 ×10⁻⁶ cm/s; in the data set with Caco-2 [4] it was 23.9 ×10⁻⁶ cm/s. The compound further yielded a pH-dependent lipophilicity (logD) in data set [2] of 3.65. In the data set with Giardia intestinalis [3], this compound displayed an IC50 of 2450 nM. Also, the solubility in data set [5] was 0.281 µg/mL (≈ 1.09 µM). The same compound yielded a log1/S in data set [5] of 5.96. In data set [6], this compound gave a logKw of 2.05. The values for the Ratio in the data set on Caco-2 [7] and in the data set with Caco-2 [8] were 1.11 and 0.89, respectively.

In the case of `CC(C)NCC(O)COc1cccc2ccccc12` (stereo unspecified) [PROPRANOLOL], the Papp in the data set with Caco-2 [4] came to 37.9 ×10⁻⁶ cm/s. The Ratio is listed as 1.27 with Caco-2 [7] and 0.78 in the data set with Caco-2 [8].

As to `FC(F)(F)c1nc2cc(Cl)c(Cl)cc2[nH]1`, in [2], the logD was determined as 4.49. In [5], the solubility is 0.0025 µg/mL (≈ 0.0098 µM) and the log1/S is reported as 8. Further, in data set [6], the logKw was 2.78.

In the case of `Cc1nc2cc(Cl)c(Cl)cc2n1C`, the figures for the apparent permeability coefficient (Papp) in the data set with Caco-2 [1] and with Caco-2 [4] were 7.98 ×10⁻⁶ cm/s and 11.2 ×10⁻⁶ cm/s, respectively. For the same compound, in [2], the logD stood at 3.86. The compound further gave an IC50 in the data set with Giardia intestinalis [3] of 55 nM. The same compound displayed a solubility in [5] of 0.0716 µg/mL (≈ 0.333 µM). For the same compound, in data set [5], the log1/S is 6.47. The compound also displayed a logKw in [6] of 2.24. In addition, the Ratio with Caco-2 [7] turned out to be 0.71; with Caco-2 [8] it was 1.4.

`COC(=O)Nc1nc2ccc(Sc3ccccc3)cc2[nH]1` [FENBENDAZOLE] came in with a logD in data set [2] of 3.93. The IC50 with Giardia intestinalis [3] was 56 nM. Further, in data set [5], the solubility was 0.025 µg/mL (≈ 0.0835 µM) and the log1/S was 7.07. The compound also displayed a logKw in data set [6] of 2.44.

`Cn1c(C(F)(F)F)nc2cc(Cl)ccc21` displayed a logD in data set [2] of 3.98. Moreover, in data set [5], the concentration in solution (solubility) came to 0.0412 µg/mL (≈ 0.176 µM) and the log1/S was 6.75. The compound further gave a logKw in [6] of 2.33.

On to `COC(=O)c1ccc2[nH]c(C(F)(F)F)nc2c1`, for which the apparent permeability (Papp) in the data set on Caco-2 [1] was determined as 32.7 ×10⁻⁶ cm/s; with Caco-2 [4], 23 ×10⁻⁶ cm/s. In data set [2], the logD came to 3.52. Besides, the midpoint of inhibition with Giardia intestinalis [3], the IC50, lay at 1190 nM. Besides, the concentration in solution in data set [5] (solubility) was 0.555 µg/mL (≈ 2.27 µM). This compound came in with a log1/S in [5] of 5.64. This compound yielded a logKw in data set [6] of 1.94. Besides, the Ratio in the data set on Caco-2 [7] is given as 1.42; with Caco-2 [8] it was 0.7.

In the case of `CNC(=O)c1ccc2nc(C(F)(F)F)n(C)c2c1`, the Papp came to 14.6 ×10⁻⁶ cm/s with Caco-2 [1] and 8.98 ×10⁻⁶ cm/s in the data set on Caco-2 [4]. Further, the logD in data set [2] worked out at 3.92. Besides, the IC50 with Giardia intestinalis [3] worked out at 211 nM. This compound also came in with a solubility in data set [5] of 29.6 µg/mL (≈ 115 µM). The same compound returned a log1/S in data set [5] of 3.93. In data set [6], this compound showed a logKw of 1.33. Moreover, the Ratio in the data set with Caco-2 [7] worked out at 1.62; in the data set on Caco-2 [8], 0.61.

As for `Cn1c(S)nc2cc(Cl)ccc21`, the Papp was 6.92 ×10⁻⁶ cm/s with Caco-2 [1] and 9.57 ×10⁻⁶ cm/s in the data set with Caco-2 [4]. The logD in data set [2] is 3.14. In addition, the “Ratio IC50” value in the data set with Giardia intestinalis [9] was 61. The compound also yielded an IC50 in the data set with Giardia intestinalis [3] of 45 nM. In [5], this compound yielded a solubility of 3.79 µg/mL (≈ 19.1 µM). This compound also yielded a log1/S in [5] of 4.71. The same compound showed a logKw in data set [6] of 1.61. Further, the Ratio with Caco-2 [7] was 0.72; in the data set on Caco-2 [8], 1.38.

Regarding `CCN(CC)C(=O)COC(=O)c1ccc2nc(C(F)(F)F)n(C)c2c1`, the results for the Papp in the data set with Caco-2 [1] and with Caco-2 [4] were 15.4 ×10⁻⁶ cm/s and 13 ×10⁻⁶ cm/s, respectively. The logD in [2] was determined as 2.81. This compound came in with a concentration for half-maximal inhibition (IC50) in the data set with Giardia intestinalis [3] of 470 nM. The solubility in [5] came out at 0.0572 µg/mL (≈ 0.16 µM). This compound also came in with a log1/S in data set [5] of 6.62. The compound further registered a logKw in data set [6] of 2.29. The Ratio in the data set with Caco-2 [7] worked out at 1.17; in the data set on Caco-2 [8] it was 0.84.

As for `FC(F)(F)c1nc2ccccc2[nH]1`, the logD in data set [2] came out at 3.36. In data set [5], this compound came in with a solubility of 0.992 µg/mL (≈ 5.33 µM) and a log1/S of 5.27. For the same compound, the logKw in data set [6] is on record as 1.8.

Consider `Cc1nc2ccccc2n1C`, for which the Papp in the data set with Caco-2 [1] turned out to be 9.03 ×10⁻⁶ cm/s; in the data set with Caco-2 [4] it was 10.2 ×10⁻⁶ cm/s. The compound also registered a logD in data set [2] of 1.77. In the data set on Giardia intestinalis [3], the midpoint of inhibition, the IC50, lay at 89 nM. The solubility in data set [5] was 5790 µg/mL (≈ 39600 µM). The same compound yielded a log1/S in data set [5] of 1.4. Moreover, in data set [6], the logKw is recorded as 0.42. In addition, the Ratio in the data set on Caco-2 [7] was 0.88; in the data set on Caco-2 [8] it was 1.13.

For the compound `CCN(CC)C(=O)COC(=O)c1ccc2c(c1)nc(C(F)(F)F)n2C`, the Papp was found to be 21.9 ×10⁻⁶ cm/s in the data set on Caco-2 [1] and 11 ×10⁻⁶ cm/s in the data set with Caco-2 [4]. The logD in data set [2] was 4.06. In the data set with Giardia intestinalis [3], this compound displayed an IC50 of 133 nM. This compound had a solubility in data set [5] of 0.0401 µg/mL (≈ 0.112 µM). Besides, in data set [5], the log1/S was 6.94. Further, the logKw in [6] is listed as 2.4. Besides, the figures for the Ratio in the data set on Caco-2 [7] and in the data set on Caco-2 [8] were 1.99 and 0.5, respectively.
